Data: ChEMBL document CHEMBL4825683, “Synthesis and approbation of new neuroprotective chemicals of pyrrolyl- and indolylazine classes in a cell model of Alzheimer's disease” (Eur J Med Chem, 2021)
Calls of active or inactive are those of the source. The rule behind the calls is not given here.

Experiments:
[1] = target: T1, Heat shock factor protein 1 (Homo sapiens) (UniProt Q00613); assay: Activation of Hsf1 in human MSC-NEU cells assessed as induction of HSP70 accumulation at 1 uM incubated for 24 hrs by Western blotting analysis relative to control; assay type: cell-based; details: MSC-NEU cell, filed as activator
T1 sequence (whole entry): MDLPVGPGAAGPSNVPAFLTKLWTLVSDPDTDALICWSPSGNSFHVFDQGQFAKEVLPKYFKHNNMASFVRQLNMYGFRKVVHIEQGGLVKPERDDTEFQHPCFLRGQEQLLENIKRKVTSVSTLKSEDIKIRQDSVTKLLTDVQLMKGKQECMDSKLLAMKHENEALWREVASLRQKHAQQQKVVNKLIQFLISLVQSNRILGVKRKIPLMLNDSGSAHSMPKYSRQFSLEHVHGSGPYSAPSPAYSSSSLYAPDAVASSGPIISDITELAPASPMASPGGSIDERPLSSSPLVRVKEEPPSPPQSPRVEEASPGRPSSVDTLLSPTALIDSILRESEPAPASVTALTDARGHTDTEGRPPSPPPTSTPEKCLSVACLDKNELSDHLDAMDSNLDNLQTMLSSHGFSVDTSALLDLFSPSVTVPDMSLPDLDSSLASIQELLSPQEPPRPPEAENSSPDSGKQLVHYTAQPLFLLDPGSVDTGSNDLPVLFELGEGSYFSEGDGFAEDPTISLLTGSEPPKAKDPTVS
Summary of the method: (§1)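 MSC-NEU cells: human dental-pulp mesenchymal stem cells (MSC-DP) grown in DMEM/F12 with 10% FBS, 100 units/mL penicillin and 0.1 mg/mL streptomycin at 37 °C, 5% CO2. They were then reprogrammed to a neuronal phenotype over 5 days in Neurobasal medium with B27 supplement, 3% FBS and the same antibiotics.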

[2] = target: T1, Heat shock factor protein 1 (Homo sapiens); assay: Activation of Hsf1 in human MSC-NEU cells assessed as induction of HSP90 accumulation at 1 uM incubated for 24 hrs by Western blotting analysis relative to control; assay type: cell-based; details: MSC-NEU cell; for fold change (FC): filed as activator; summary of the method: as §1
[3] = target: T1, Heat shock factor protein 1 (Homo sapiens); assay: Activation of Hsf1 in human MSC-NEU cells assessed as increase in HSP70 substrate-binding chaperone activity at 1 uM incubated for 24 hrs by protein-protein interaction assay relative to control; assay type: cell-based; details: MSC-NEU cell, filed as activator; summary of the method: as §1
[4] = Cytotoxicity against human MSC-NEU cells assessed as reduction in cell viability measured after 48 hrs by MTT assay; assay type: cell-based; details: read-out: LC50
Summary of the method: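 Human dental pulp mesenchymal stem cells (MSC-DP) were grown in DMEM/F12 with 10% FBS, penicillin and streptomycin at 37 °C and 5% CO2. They were then reprogrammed to a neuronal phenotype (MSC-NEU) over 5 days in Neurobasal medium with B27 supplement, 3% FBS and antibiotics.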

[5] = Neuroprotective activity against amyloid beta (1 to 42)-stimulated human MSC-NEU cells assessed as increase in cell index incubated for 48 hrs by xCELLigence RTCA analysis; assay type: functional; summary of the method: as §1
[6] = Inhibition of amyloid beta (1 to 42)-induced cellular senescence in human MSC-NEU cells assessed as reduction in beta-galactosidase activity at 1 uM measured after 48 hrs by X-Gal staining based analysis relative to control; assay type: functional, MSC-NEU cell; summary of the method: as §1
[7] = Inhibition of amyloid beta(1 to 42)-induced apoptosis in human MSC-NEU cells assessed as reduction in caspase-3 activity at 1 uM measured after 24 hrs by fluorescence based analysis relative to control; assay type: functional, MSC-NEU cell; summary of the method: as §1
[8] = Inhibition of amyloid beta(1 to 42)-induced apoptosis in human MSC-NEU cells at 1 uM measured after 24 hrs by AnnexinV-Alexafluor647/propidium iodide staining based flow cytomtery relative to control; assay type: functional, MSC-NEU cell; summary of the method: as §1
[9] = target: T1, Heat shock factor protein 1 (Homo sapiens); assay: Activation of Hsf1 in human HEK293 cells transfected with Hsp70.1pr-luc plasmid at 1 uM incubated for 24 hrs by luciferase reporter gene based luminescence assay; assay type: cell-based; details: filed as activator

Row | SMILES | fold change (FC) [1] | fold change (FC) [2] | fold change (FC) [3] | CC50 at 48 h [4] [µM] | Activity [5] [%] | fold change (FC) [6] | fold change (FC) [7] | fold change (FC) [8] | Activity [9] | Activity [2]
1 | O=c1[nH]c2ccccc2nc1-c1ccc(-c2ccccc2)[nH]1 | 1.6 | 1.85 | 1.3 | 494 | 10 | 1.12 | 2.12 | 4.2 | Active | 
2 | Brc1ccc2[nH]cc(-c3ncnc4ccccc34)c2c1 | 1.9 |  | 1.3 | 279 | 10 | 1.04 | 2.51 | 4.2 | Active | inactive
3 | Clc1nccc(-c2c[nH]c3ccc(Br)cc23)n1 | 2.7 | 1.6 | 1.3 | 316 | 10 | 1.17 | 2.04 | 4.2 | Active | 
4 | C[n+]1c2ccccc2c(-c2c[nH]c3ccc(O)cc23)c2ccccc21.[I-] | 2.2 | 2.1 | 1.3 | > 1000 | 10 | 1.22 | 2.24 | 4.2 | Active | 
